Among the data in the RNAGym collection of RNA variant scans (doi:10.1126/science.aae0568) are yeast fitness values, retold here.

B1: tRNA (parent)
chain: GUUCCGUUGGCGUAAUGGUAACGCGUCUCCCUCCUAAGGAGAAGACUGCGGGUUCGAGUCCCGUACGGAACG

Variants at the floor of the assay were thinned out. Bounds are passed on as bounds.

Variants of B1 are the subject of the data set. In words: yeast fitness relative to wild type (ratio to wild type); higher = fitter; tRNA-Arg(CCU), competitive growth, 37 C, YPD. A digest of the protocol: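 Genotype frequency changes were the basis for Darwinian fitness relative to wild type. The frequencies came from 100-nucleotide paired-end sequencing of gene amplicons from the start population and each end population of pooled yeast strains with tRNA-Arg(CCU) gene variants at the native locus. Competition ran in YPD at 37°C for 24 hours in six replicates, genotypes needed ≥ 100 starting reads, and estimates < 0.5 were set to 0.5.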
In the case of GUUCCCUUGGCGUAAUGGUAACGUGUCUCCCUCCUAAGGAGAAGACUGCGGGUUCGAGUCCCGUACCGAACG, the yeast fitness is 0.537.
Take GUUCCCUUGGCGUAAUAGUAACGCGUCUCCCUCCUUAGGAGAAGAAUGUGGGUUCGAGUCCCGUAAGGAACG: the yeast fitness is at most 0.5.
As for GUUCCCUUGGCGUAAUGGUAACGCGUCUGUCUCCUAAGGAGAAGACUGCGCGUUCGAGUCCCGUAAGGAACG, the yeast fitness was 0.686.
GUUCCCUUGCCGUAAUGGUAAGGCGUCUCUCUCUUUAGGAGAAGACUGCGGGUUCGAGUCCCGUACGGAACG: the yeast fitness came out at 0.517.
With GUUCCCUUGGCGUAAUGGUAACGCGUCUCCCUCCUAAGGAGAAGACUGCGGGUUCGAGUCCUGUACGGAACG, the yeast fitness is 0.879.
Consider GUUCCCUUGGCGUAAUGGUAACGCGUCUCCCUCCUAAGGAGAAGACUGCGGGUUCGAGUCCGGUACGGAACG, for which the yeast fitness amounted to 0.688.
For GUUCCCUUGGCCUAAUGGUAACGCGUCUACCUCCUAAGGAGAAGACUGCGGGUUCGAGUCCCGUACGGAACG the value was at most 0.5; for GUUCCCUUGACGUAAUGGUAACGCGUCUCCCUCCUUAGGAGAAGACUGCGGGUUCGAGUCCCAUACGGAACG, at most 0.5.
On to GUUCCCUUGGCGUAAUGAUAACGCGUCUCCCUCCUAAGGAGAAGACUGCGGGUUCGAAUCCCGUACGGAACG, for which the yeast fitness is at most 0.5.
GUUCCCUUGGCGUAAUGGUAACGCGUGCCCCUCCUAAGGAGAAGACUGCGGGUUCGAGUCCGGUACGGAACG: the yeast fitness was at most 0.5.
GUUCCCUUGCUGUAAUGGUAACGCGUCUCCCUCCUAAGGAGAAGACUGCGGGUUUGAGUCGGGUACGGAACG: the yeast fitness was at most 0.5.
Consider GUUCCCUUGGCGUAAUGGUAACGCGUUUCCCUCCUAAGGAGAAGGCUGCGGGUUCGAGUCCCGAACGGAACG, for which the yeast fitness was 0.67.
In the case of GUUCCCUUGACGUAAUGGUAACGCGUCUCCCUCCUUAGGAGAAGACUGCGCGUUCGAGUCCCGUACGGCACG it was 0.624; in that of GUUCCCUUGGCGUAAUGGUAACGCGUCUCCCUCCUAAGGAGAAGAGUGCGGGUUCGAGUCCCGUACGGACCG, 0.511; in that of GUUCCCUUGGCGUAAUGGUAACCAGUCUCCCUCCUAAGGAGAAGACUGCGGGUUCGAGUCUCGUACGGAACG, at most 0.5.
In the case of GUUCCCUUGGCGUAAUGGUAACGCGUCUACCUCCUAAGGAGAAGACUGCGGGUUCGAGUCCCGUACGGAACG, the yeast fitness is 0.667.
As for GUUCCCUUGGCGUAAUGCUAGCGCGUCUCCCUCCUAAGGUGAAGACUGUGGGUUCGAGUCCCGUACGGAACG, the yeast fitness is at most 0.5.
For GUUCCCUUGGCGUAAUGGUAACGCGUCUCCCUCCUAAGGAGAAGAUUGCGGGUUCGCGUCCCGUACGGAACG the value was at most 0.5; for GUUCCCUUGGCCUAUUGGUACCGCGUCUCCCUCCUAAGGAGAAGACUGUGCGCUCGAGUCCCGUACGGAACG, at most 0.5.
For GUUCCCUUGGCGUAAUGGUAACGCGUCUCCCUCCUAAGGAGAAGACUGUGGGCUCGAGUCGCGUACGGAACG the value was at most 0.5; for GUUCCCUUAGCGUAAUGGUAUCGCGUCGCCCUCUUAAGGAGAAGCCUGCGGGUUCGAGUCCCGUACGGAACG, at most 0.5; for GUUCCCUUGGCGUAAUGGUAACGCGUCUCCUUCCUAAGAAGAAGAGUGCGGGUUCGAGUCCCGUACGGAACG, at most 0.5.
Take GUUCCCUUGGCGUAAUGGUAACGCGUCUCCCUCCUAAGGAGAAGACUGCGGGUUUGAGGCCCGUACGGAUCG: the yeast fitness is at most 0.5.
As for GUUCCCUUGGCGUAAUGGUAACGCGUAUCGCUCCUAAGGACAAGACUGCGGGUUCGAGUCGUGUACGGUACG, the yeast fitness was at most 0.5.
Turning to GUUCCCUUGCCGUAAUGGUAACGCGUCUCUCUCCAAAGGAGAAGACUGCGGGUUCGAGUCCCGUACGGAACG, the yeast fitness is at most 0.5.
For GUUCCCUUGGCGUAAUGGUAACGCAUCUCCCUCCUAAGGAGAUGACUGCGGGUUCGAGUCCCGUACCGAACG the value was at most 0.5.
Take GUUCCCUUGGCGUAAUGGUAACGCGUCUCCCUCGUAAGGAGAAGACUGCGGGUUCGAGUCCCGUACGGCACG: the yeast fitness is at most 0.5.
For the variant GUUCCCUUGGCGUAAUGGUAACGCGUCUCACUCCUAAGGAGAAGGCUGCGGGUUGGUGUCCGGUACGGAACG, the yeast fitness is at most 0.5.
For GUUCCCUUGGCGUAAUGGUAACGCGUCUCCCUUCUAAGGAGAAGACUGCGGCUUAGAGUCCCGUACGGAACG the value was at most 0.5; for GUUCCCUUGGCGUAAUGGUAACGCGUCUCCCUGCUCAGGAGAAGACUGAGGGUUCGAGUGCCGUGCGGAUCG, at most 0.5.
For the variant GUUCCCUUGGCGUAAUGGUAACGCGUCUCCCUCUUAAGGAGAAGACUGCGGCUUCGAGUCCCGUACGGAACG, the yeast fitness was 0.565.
In the case of GUUCCCUUGGCGUAAUGGUAACGCGUCUCCCUGCUAACGAGAAGACUGCGGGUUCGAGUCCCGUACGGAACG, the yeast fitness was at most 0.5.
For GUUCCCUUGGCGUAAUGGUAACGCAUCUCCCUCCUAAGGAGAAGACUGCGGGUUCGAGUCCCGUGCGGAACG the value was 0.595; for GUUCCCUUGGCGUAAUGGUAACCCGUCUCCGUCCUAAGGAGAAGACUGCGGGUUCGAGUCCCGUACGGAACG, at most 0.5; for GUUCCCUUGGCGUAAUGGUAACGCGUCUCCCUCCUAAGGAGAAGAUUGCGGGUUCGAGUCCCGUACGGAACG, 0.966.
Take GUUCCCUUGGCGUAAUGGUAACACGUCUCCCUCCUAAGGAGAAGACUGUGGGUUCGAGUCCCGUACGGAACG: the yeast fitness was at most 0.5.
Regarding GUUCCCUUGGCGUAAUGGUAACGCGUCUCCCUCCUAAGGAGAAGACUGCGGGUUCGAGUACCGUACGGAACG, the yeast fitness turned out to be 0.583.
On to GUUCCCUUGGCGUAAUGGUAACGCGUCUCCCUCCUAACGAGACGACUGCGCGUUCCAGUCCCGUACGGAACG, for which the yeast fitness stood at 0.526.
On to GUUCCCUUGGCGUAAUGGUAACGCCUCUCCCUCCUAUGCAGAAGACUGCGGGUUCGAGUCCGGUACGGAACG, for which the yeast fitness is at most 0.5.
Turning to GUUCCCUUGGCGUAAUAGUAACGCGUCUCUCUCCUAAGGAGCAGACUGCGGGUUCGAGUCCCGUGGGAAACG, the yeast fitness was at most 0.5.
In the case of GUUCCCUUGGCGUAAUGGUAACGCGUCUCCUUCGUAAGGAGAAGACUGCGGGUUCGAGUCCCGUACGGAACG, the yeast fitness was at most 0.5.
GUUCCCUUGGCGUAAUGGUAACGCGUCUCCCUCUUAAGGAGAAGACUGCGGGUUCGAGUCCCGUAUGGAUCG: the yeast fitness amounted to 0.639.
For GUUCCCUUGGCGUAAUGGUAACCAGUCUCCCUCCUAAGGAGAAGACUGCGGGUUCGAGUCCCGUAUGGAACG the value was at most 0.5; for GUUCCCUUGGCGUAAUGGUAACCCGUCUCCCUCCUAAGGAGAAGACUGCGGGUUCGAGUCCCGUACGGAACG, 0.643; for GUUCCCUUGGCGUAAUAGUAACGCGUCUCCCUCCUUAGGAGAAGACUGCGGGUUCGAGUCCCGUACGGAACG, at most 0.5.
For GUUCCCUUGACGUAAUGGUAACGCGUCUCCCUCCUAAGGAGAAGACUGCGGGUUCGAGUCCCGUACGGAACG, the yeast fitness turned out to be 0.666.
On to GUUCCCUUGGCGUAAUGGUAACGCGUCUCCCUUCUAAGGAGAAGACUGCGGGUUCGAGUCCUGUACGGAACG, for which the yeast fitness was at most 0.5.
As for GUUCCCUUGGCGUAAUGGUAACGCGUCUACCUCCUAAGGAGAAGACUGCGGGUUAGAGUCCCGUGCGGAACG, the yeast fitness was at most 0.5.
In the case of GUUCCCUUGACGUAAUGGUAACGCGUAUCCCUCCUAAGGAGAAGACUGCGGGUUCGAGUCUCGUUCGGAACG, the yeast fitness was at most 0.5.
In the case of GUUCCCUUGGCGUAAUGGUAACGCGUCUCCUUCCUAAGGAGAGGACUGCGGGUUCGAGUCCCGUACGGUACG, the yeast fitness was at most 0.5.
With GUUCCCUUGGCGUAAUGGUAACGCGUCUGCCUCCUAAGGAGAAGACUGCGGGUUCGAGUCUCGUACGGAACG, the yeast fitness was at most 0.5.
Turning to GUUCCCUUGGCGUAAUGGUAACGCAUGUCCCUCCUAAGGAGAAGACUGCGGGUUCGAGUCCCGUACGGAACG, the yeast fitness stood at 0.591.
In the case of GUUCCCUUGGCAUAAUGGUAACGCGUCUCCCUUCUAAGGAGAAGACUGCGGGUUCGAGUCCCGUGCGGAGCG it was at most 0.5.
As to GUUCCCUUGGCGUAAUGGUAACGCAUCUCCCUCCUAAGGAGAAGACUGCGGGUUCGAGUCCCGUACGGACCG, the yeast fitness amounted to 0.631.
As to GUUCCCUUGGCGUAAUGGUAACACGUUUCCCUCCUAAGGAGAAGGCUGCGGGUUCGAGUCCCGAACGGAACG, the yeast fitness was at most 0.5.
For GUUCCCUUGGCGUAAUGGUAACGCGUCUCGCUCCUAAGGAGAAGACUGCGGGUUCGAGUCCCGUACGGAACG, the yeast fitness was found to be 0.592.
On to GUUCCCUUGGCAUAAUGGUAACGCGUCUCCCUCCUAAGGAGAAGACUGUGGGUUCGACUCCCGUACGGAACG, for which the yeast fitness is 0.776.
Regarding GUUCCCUUGGCGUAAUGGUAACGCGUUUCCCUCCUAAGGAGAAGACUGCGGGUUCGCGUCCCGUACGGAUCG, the yeast fitness worked out at 0.537.
Turning to GUUCCCUUGGCGUAAUGGUAACGCGUCUGCCUCCUAAGGAGAAGACUGCGGGUUCGAGUCCCGUAGGGAACG, the yeast fitness was at most 0.5.
Regarding GUUCCCUUGGCGUAAUGGUAACGCGUCUCCCUCCUAAGGAGAAGACUGCGGGUUGGAGUCCCGUACGGAACG, the yeast fitness was 0.695.
For GUUCCCUUGGCGUAAUGGUAACGCGUCUCCCUCCUAAGGAGAAGACUGCGGGUUAGAGUCCCGUACGGAACG, the yeast fitness stood at 0.717.
Consider GUUCCCUUGGCGUAAUGGUAACGCGUCUCCAUCCUCAGGAGAAAACUGCGGGUUCGUGUCCCGUAAGGAACG, for which the yeast fitness was at most 0.5.
GUUCCCUUGGCAUAAUGGUAACGCGUCUCCCUCCUAAGGAGAAGACUGCGGGUUCGACUCCCGUACGGAACG: the yeast fitness was 0.964.
GUUCCCUUGGCGUAAUGGUAACGCGUCUCCCUUCUAACGAGAAGACUGCGGCUUCGAGUCCUGUACGGAACG: the yeast fitness was at most 0.5.
With GUUCCCUUGGCGUAAUGGUAACGCGUCUCCCUCUUAAGGAGAAGACUGCGGGUUCGAGUCCCGUACGGAACG, the yeast fitness came to 0.648.
For GUUCCCUUGGCGUAAUGGUAACGCGUCUCCCUCAUAAGGAGAAGACUGCGGGUUCGAGUCCCGUACGGAACG, the yeast fitness was 0.611.
As to GUUCCCUUCGCGUAAUGGUAACGCGUCUCCCACCUAACGAGAAGACAGCGGGUUCGAGUCCCGUACGGAACG, the yeast fitness was at most 0.5.
For GUUCCCUUGGCGUAAUGGUAACGCGUCUCCCUCCUAAGGAGAAGACUGCGGGUUGGAGUCCCGUACGGACCG the value was at most 0.5; for GUUCCCUUGGCGUAAUGGUAACGCGUCUCCCUUCUAAGGAGAAGACUGCGGGUUCGAGUCCCGUACGGAACG, 0.644; for GUUCCCUUGGCGUAAUGGUAACGCGUCUCCCUCUUAAGGAGAAAACUGCGGGUUGGAGUCCCGUAGGGAACG, 0.649.
For GUUCCCUUGGCAUAAUGGUAACGCGUCUCCCUCCUAAGGAGAAGACUGCGGGUCCGAGUCCCGUACGGAACG the value was 0.594; for GUUCCCUUGGCGUAAUGGUAACGCGUCUCCCUCCUAAGGAGAAGACUGCGGGUUCGAGUUCAGUACGGAACG, at most 0.5; for GUUCCCUUGGCGUAAUGGUAACGCGUCUCCUUCCAAAGGAGAAGAGUAUGGGUUCGAGUCCCGCACGGAACG, at most 0.5.
For GUUCCCUUGGCGUAAUGCUAGCGCGUCUCCCUCCUAAGGUGAAGACAGUGGGUUCGAGUCUCGUACGGAGCG, the yeast fitness is at most 0.5.
For GUUCCCUUGGCGUAAUGGUAACGCGUCUCCCUCGUAAGGAGAAGACUGCGGGUUCGAGUCCCGUGCGGAACG the value was at most 0.5.
